Shown are actives, neighbours in structure and some others; about 3.4% of the full set was active somewhere.
Ecoli rRNA inh: inhibits bacterial ribosomal RNA function over humanized ribosomes. E. coli WT GFP vs humanized-ribosome RFP mutants, fluorescence, 24 h; hits give low values; DMSO median 0, no signal -100. GFP signal change (wild-type ribosome), % (no concentration beside the values). 350,000 tested, 1.6% active. AID 720706;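 active = significant combined selectivity score with lowered wild-type GFP, culture density cut under 30%, mutant RFP and density less affected; inactive = any of these conditions unmet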
S100A4 MyoIIA: inhibitors of human S100A4 binding to myosin IIA peptide | inhibition, % at 10.7 µM | AID 652163 | S100A4/TAMRA-MyoIIA peptide fluorescence polarization | 360,000 tested, 0.14% active;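 active = mean inhibition of at least 70% across replicates, with every replicate also reaching that level; inconclusive = mean inhibition reaches 70% but some replicates fall short; inactive = mean inhibition below 70%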
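System – human S100A4 monomer protein, biochemical binding assay · Buffer or medium – Calcium-containing HEPES buffer, pH 7.2 · Timing – 5 min between mix addition and reading · Also added – TAMRA-labelled myosin IIA heavy-chain peptide probe, 5 nM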
MLL AF4-AF9 inh: inhibitors of human MLL-AF4/AF9 interaction; AlphaScreen, biotin-AF4 peptide binding to FLAG-AF9; inhibition, % at 10 µM; 350,000 tested, 0.47% active; AID 651704;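 active = every replicate reaching a set inhibition limit, whatever the replicate mean, cut at about 25% in these data; inconclusive = mean inhibition reaches that limit but some replicates miss it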
ERAP1 HTS inh: ERAP1 (human) enzyme inhibition | Q9NZ08 | recombinant ERAP1, Leu-AMC fluorescence, 60 min | inhibition, % at 10.7 µM | 340,000 tested, 0.15% active;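 active = mean replicate inhibition of at least 30%, or all replicates individually reaching that 30% level; inactive = mean below 30% and not every replicate reaching it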
Target sequence (Q9NZ08 whole entry, looked up): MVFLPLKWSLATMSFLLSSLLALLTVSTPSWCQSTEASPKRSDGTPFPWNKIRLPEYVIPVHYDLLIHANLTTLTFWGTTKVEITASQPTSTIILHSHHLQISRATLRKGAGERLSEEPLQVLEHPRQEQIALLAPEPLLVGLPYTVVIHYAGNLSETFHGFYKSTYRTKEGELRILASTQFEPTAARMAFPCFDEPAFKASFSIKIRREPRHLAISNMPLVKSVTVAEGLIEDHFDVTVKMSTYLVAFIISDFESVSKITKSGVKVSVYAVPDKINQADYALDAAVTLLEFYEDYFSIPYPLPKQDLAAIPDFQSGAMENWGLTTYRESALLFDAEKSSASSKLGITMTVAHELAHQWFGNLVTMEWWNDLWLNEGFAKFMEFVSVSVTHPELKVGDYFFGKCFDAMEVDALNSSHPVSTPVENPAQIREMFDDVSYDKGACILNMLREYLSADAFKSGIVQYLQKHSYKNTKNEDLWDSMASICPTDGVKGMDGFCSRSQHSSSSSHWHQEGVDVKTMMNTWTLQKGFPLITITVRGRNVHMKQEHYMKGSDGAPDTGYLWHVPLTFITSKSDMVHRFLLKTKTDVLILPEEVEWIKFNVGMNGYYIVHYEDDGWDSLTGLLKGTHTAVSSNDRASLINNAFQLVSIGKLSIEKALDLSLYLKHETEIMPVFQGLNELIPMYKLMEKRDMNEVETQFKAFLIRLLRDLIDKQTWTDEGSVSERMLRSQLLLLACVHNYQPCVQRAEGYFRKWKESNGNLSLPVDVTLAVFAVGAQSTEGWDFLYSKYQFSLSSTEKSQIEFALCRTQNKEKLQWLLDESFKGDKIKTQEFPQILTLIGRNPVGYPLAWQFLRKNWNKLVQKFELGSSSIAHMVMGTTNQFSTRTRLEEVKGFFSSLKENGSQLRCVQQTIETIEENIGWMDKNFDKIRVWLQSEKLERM
SIRT5 inh: sirtuin-5 (human) deacylase inhibition; Q9NXA8; Purified SirT5, succinyl-peptide AMC, trypsin-coupled fluorescence; inhibition, % at 15 µM; 330,000 tested, 1.1% active; AID 652115; in the data active = inhibition above about 15%; inconclusive = no clear call, values can overlap the other calls
E-selectin induc: induces E-selectin expression in human endothelial cells. activation, % at 7.58 µM. HUVEC E-selectin immunofluorescence imaging; normalized: neutral wells 0, TNF-alpha wells 100. AID 686992. 260,000 tested, 0.37% active;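 active = mean E-selectin-positive cell signal at least 10% of the positive control, reached in at least 60% of replicates, without over 20% cell loss; inconclusive = no rule given, readout overlaps actives, possibly toxicity-flagged; inactive = the rest, including those meeting only one limit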
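Assay system: HUVEC primary endothelial cells. Input: 3,000 HUVEC seeded per well. Doses: one compound dose added by pin transfer. Read-out basis: % PE-positive cells. Benchmarks: TNF-alpha high, DMSO low. Detection: immunofluorescence imaging. Buffer or medium: EGM-2, gelatin.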
Numbers stand for hits; i = inactive; ? = inconclusive; nt = no result given.

SMILES | Ecoli rRNA inh | S100A4 MyoIIA | MLL AF4-AF9 inh | ERAP1 HTS inh | SIRT5 inh | E-selectin induc
CCCCCCCCCCCCCCCC(O)C[N+](C)(C)CCO (centres undefined) | i | i | i | 50 | i | i
C[C@H](CO)N1C[C@H](C)[C@H](CN(C)Cc2ccc(Oc3ccccc3)cc2)Oc2c(NS(C)(=O)=O)cccc2C1=O | i | i | i | i | i | 31
COc1cc(/C=N/NS(=O)(=O)c2ccc(C)cc2)ccc1OCc1cccc(C(=O)O)c1 | i | i | i | i | i | nt
O=C(C[C@@H]1C[C@H]2c3cc(NC(=O)NC4CCCC4)ccc3O[C@H]2[C@H](CO)O1)NCCc1ccccc1 | i | 111.1 | i | i | i | i
Cc1ccc(CN(C)C[C@H]2OCc3cnnn3CCCC(=O)N([C@@H](C)CO)C[C@@H]2C)cc1 | i | i | i | i | i | i
CN(N=Cc1ccc([N+](=O)[O-])cc1)c1ccccn1 | i | 84 | i | i | i | i
O=C(Nc1ccc(Cl)c(Cl)c1)N[C@@H]1CC[C@H](CCn2cc(C3CCCCC3)nn2)O[C@H]1CO | -46.2 | i | i | i | i | i
COc1ccc(Cc2nc3ccc(C(=O)NCc4cc(C)no4)cc3o2)cc1OC | i | i | i | i | i | nt
CCCCCCCCCCOC(=O)Cn1c(COc2ccccc2C)[n+](C)c2ccccc21 | i | i | nt | 33 | i | nt
C[C@H]1CCCCO[C@H](CN(C)Cc2ccc3c(c2)OCO3)[C@@H](C)CN([C@@H](C)CO)C(=O)c2cc(NS(C)(=O)=O)ccc2O1 | i | i | i | i | i | i
COCC(=O)N1C[C@@H](C)[C@@H](OC)CN(C)C(=O)c2cc(NC(=O)C3CCC3)ccc2OC[C@@H]1C | i | nt | nt | nt | nt | i
C[C@H](CO)N1C[C@H](C)[C@H](CN(C)C(=O)c2cccnc2)Oc2cc(C#CC3(O)CCCC3)ccc2S1(=O)=O | i | i | i | i | i | nt
CCC(=O)N(C)C[C@@H]1Oc2ncc(C#Cc3ccccc3)cc2C(=O)N([C@H](C)CO)C[C@@H]1C | i | i | i | i | i | i
C=CCNC(=O)[C@@H]1[C@H]2C(=O)O[C@H](c3ccccc3)[C@H](c3ccccc3)N2[C@H](c2ccccc2OCCO)[C@@]12C(=O)N(C(=O)OCCOC)c1ccc(C#CCC(C(=O)OC)C(=O)OC)cc12 | nt | i | i | i | i | nt
COc1ccccc1C(=O)Nc1cccc(NC(=O)c2ccccc2C)c1 | -34.5 | i | i | i | i | nt
Cc1ccccc1C(=O)Nc1ccc(C(=O)N/N=C/c2ccc(F)cc2)cc1 | i | i | i | i | i | nt
C[C@@H]1CCCCO[C@H](CN(C)C(=O)Cc2ccccc2)[C@@H](C)CN([C@@H](C)CO)C(=O)c2cc(NC(=O)CCCN(C)C)ccc2O1 | i | i | i | i | i | i
C[C@@H]1CN([C@H](C)CO)C(=O)Cc2cc(NC(=O)CCC(F)(F)F)ccc2O[C@H]1CN(C)S(=O)(=O)c1cccs1 | i | i | i | i | i | i
Cc1ccc(S(=O)(=O)N/N=C/c2cc(Br)ccc2O)cc1 | i | i | 30 | i | i | i
COc1ccc(/C=c2\s/c(=C\C(=O)C(C)(C)C)[nH]c2=O)cc1O | -26 | i | ? | i | i | i
Cc1ccc(NC(=O)CN(C)CC(=O)Nc2ccccc2Oc2ccccc2)cc1 | -34.8 | i | i | i | nt | i
C[C@@H]1CN([C@@H](C)CO)C(=O)c2cc(-c3cncnc3)cnc2O[C@@H]1CN(C)Cc1ccccc1 | i | i | i | i | i | i
C[C@@H]1CN([C@H](C)CO)C(=O)c2cc(N(C)C)ccc2O[C@H]1CN(C)C(=O)Nc1ccc(F)cc1 | i | i | i | i | 33.7 | nt
CCS(=O)(=O)Nc1ccc2c(c1)C(=O)N(C)C[C@H](OC)[C@@H](C)CN(C(=O)COC)[C@@H](C)CO2 | i | i | i | i | i | i
C[C@H]1c2cccc(O)c2C(O)=C2C(=O)C3(O)C(O)=C(C(N)=O)C(=O)[C@@H](N(C)C)[C@@H]3[C@@H](O)[C@@H]21 (some centres undefined) | i | i | i | i | i | i
SMILES | Ecoli rRNA inh | S100A4 MyoIIA | MLL AF4-AF9 inh | ERAP1 HTS inh | SIRT5 inh | E-selectin induc
C[C@H](CO)N1C[C@H](C)[C@H](CN(C)Cc2ccc(Oc3ccccc3)cc2)Oc2ccc(N(C)C)cc2C1=O | i | i | 51.6 | i | i | i
COCC(=O)Nc1ccc2c(c1)C(=O)N(C)[C@@H]1CC[C@H](CC(=O)NC3CCCC3)O[C@@H]1CO2 | i | nt | nt | nt | nt | i
O=C(COC(=O)c1ccccc1)Nc1ncc([N+](=O)[O-])s1 | i | i | i | i | 20.9 | i
CC(C)NC(=O)N[C@@H]1C=C[C@H](CC(=O)N2CCCCC2)O[C@H]1CO | i | i | i | i | i | i
CC(C)c1ccc(N2C(=O)C(Cl)=C(N3CCOCC3)C2=O)cc1 | i | i | 38 | i | i | i
Cc1ccc(C(=O)Nc2ccccc2C(=O)O)cc1S(=O)(=O)Nc1ccc(Br)cc1 | -35.9 | i | i | i | i | i
O=C(Nc1ccc(Br)cc1)N1CCc2ccccc2C1 | -39 | i | i | i | i | i
O=C(NCCc1cnc[nH]1)c1ccc(-c2ccccc2)cc1 | i | i | i | i | 17.1 | i
CCn1nc(Cc2cccc3ccccc23)c(C#N)c1N | -27.1 | i | i | i | nt | i
Fc1ccccc1N=C1NN=C(c2ccccc2)CS1 | i | i | i | i | i | i
CCOc1ccc(-n2nnnc2SCC(=O)Nc2cccc(O)c2)cc1 | i | i | 27.5 | i | i | i
CN(Cc1ccccn1)C(=O)C1CCC(=O)N(Cc2cccc(F)c2)C1 (centres undefined) | i | i | i | i | i | nt
COc1ccc(N2CCN(C(=O)C(=O)c3c(C)n(C)c4ccccc34)CC2)cc1 | i | i | i | i | i | i
CC(C)NC(=O)Nc1ccc2c(c1)C(=O)N([C@H](C)CO)C[C@@H](C)[C@@H](CN(C)S(=O)(=O)c1ccc(Cl)cc1)OCCCC[C@@H](C)O2 | i | i | i | i | i | nt
O=C(NC12CC3CC(CC(C3)C1)C2)N1CCN(c2ccccn2)CC1 | i | i | i | i | i | nt
C[C@H]1CN([C@@H](C)CO)C(=O)Cc2cc(NC(=O)CCCCCC(=O)Nc3ccccc3N)ccc2O[C@@H]1CN(C)Cc1ccc(Oc2ccccc2)cc1 | i | i | i | i | 28.8 | i
CC1CCCCC12NC(=O)N(CC(=O)NCc1ccccc1)C2=O (centres undefined) | i | i | i | i | i | i
C[C@@H]1CN([C@H](C)CO)C(=O)c2ccccc2-c2ccccc2CO[C@@H]1CN(C)S(C)(=O)=O | i | i | i | i | i | i
